How the values were obtained:
[1] = system: LNCaP; assay: Cytotoxicity against human LNCAP cells after 72 hrs by XTT assay; format: functional, cell-based; settings: 24 h, in the assay text read “after 24 hrs” for “after 72 hrs”
Procedure, shortened: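 Prostate cancer cells in RPMI-1640 with 10% FBS, 37 °C, 5% CO2, grown to 70–80% confluence and treated at 0.1–100 µM for 24, 48 and 72 h. XTT labeling for 4 h at 37 °C, absorbance 450 nm (reference 650 nm) against control wells. IC50 derived from the mean of eight wells; taxol and cisplatin served as positive controls.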

[2] = system: DU-145; assay: Cytotoxicity against human DU145 cells after 72 hrs by XTT assay; format: functional, cell-based; settings: DU-145, 24 h, in the assay text read “after 24 hrs” for “after 72 hrs”

SMILES	IC50 [1] [µM]	IC50 [2] [µM]
CC(C)C1=CC(=O)[C@]2(C)O[C@@]1(O)[C@@H]1[C@H](C)CC[C@@H]12 [ALPINENONE]	67.1	267
C=C1OC(=O)/C(=C/CCCCCCCCCCCCCCCCCCCCCCCCCC)[C@@H]1O [ISOTENUIFOLIDE]	42.7	84.1
C=C1OC(=O)/C(=C\CCCCCCCCCCCCC)[C@@H]1O [OBTUSILACTONE A]	36.4	68.4
CC(=O)O[C@H]1C(=O)[C@@]2(C)[C@H]([C@H](OC(=O)c3ccccc3)[C@]3(O)C[C@H](OC(=O)[C@H](O)[C@@H](NC(=O)c4ccccc4)c4ccccc4)C(C)=C1C3(C)C)[C@]1(OC(C)=O)CO[C@@H]1C[C@@H]2O [PACLITAXEL]	6.32	

From ChEMBL document CHEMBL1154279, “Cytotoxic compounds from the stems of Cinnamomum tenuifolium” (J Nat Prod, 2009)
